Legend:
Rat [1] = experiment: concentration in plasma after dosing; settings: dosed: Wyeth-14643, 5.0 mg/kg, oral, Male, Sprague-Dawley
Rat [2] = experiment: concentration in plasma after dosing; settings: dosed: Wyeth-14643, 5.0 mg/kg, oral, Male, Sprague-Dawley; remark: listed apart in the source
Rat [3] = experiment: concentration in plasma after dosing; settings: 0.25 h; dosed: Wyeth-14643; 2.0 mg/kg; iv; Male; Sprague-Dawley
Rat [4] = experiment: concentration in heart after dosing; settings: 3 h; dosed: Bis 2-Chloroethoxy Methane; 20 mg/kg; iv; Male; F344
Rat [5] = experiment: concentration in plasma after dosing; settings: 4 h; dosed: Bis 2-Chloroethoxy Methane; 20 mg/kg; iv; Male; F344
Rat [6] = experiment: concentration in brain after dosing; settings: 12 h; dosed: Fluorotelomer alcohol 8+2; 24 mg/kg; oral; Male; Harlan Sprague Dawley
Rat [7] = experiment: concentration in brain after dosing; settings: 1 h; dosed: Fluorotelomer alcohol 8+2; 24 mg/kg; oral; Male; Harlan Sprague Dawley
Rat [8] = experiment: concentration in plasma after dosing; settings: 2 h; dosed: Di-n-butyl phthalate; 100 mg/kg; oral; Male; Sprague-Dawley
Rat [9] = experiment: concentration in liver after dosing; settings: 24 h; dosed: Perfluorodecanoic acid; 10 mg/kg; oral; Female; Harlan Sprague Dawley
Rat [10] = experiment: concentration in plasma after dosing; settings: 3 h; dosed: Primidone; 130 mg/kg; oral; Female; F344
Rat [11] = experiment: concentration in plasma after dosing; settings: 1.5 h; dosed: Primidone; 30 mg/kg; oral; Female; F344
Rat [12] = experiment: concentration in plasma after dosing; settings: 0.5 h; dosed: Primidone; 130 mg/kg; oral; Female; F344
Rat [13] = experiment: concentration in liver after dosing; settings: 2 h; dosed: Thiodiglycolic Acid; 20 mg/kg; iv; Male; Harlan Sprague Dawley
Rat [14] = experiment: concentration in plasma after dosing; settings: 4 h; dosed: Thiodiglycolic Acid; 20 mg/kg; iv; Female; Harlan Sprague Dawley
human [15] = experiment: amount in urine after dosing (mg cumulative excretion); settings: dosed: trichloroethylene, inhalation, duration: 8 hr
Method in brief: (§1)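 Data points giving concentration or amount against time came from published in vivo toxicokinetic studies and from two structured collections. PubMed searching, classifier screening and manual review located the studies. Most points were digitised from plot screenshots using WebPlotDigitizer, the rest were copied from tables, and all keep their reported units.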

human [16] = experiment: concentration in blood after dosing; negative times count back from the end of exposure; settings: dosed: trichloroethylene, inhalation
Method in brief: as §1

Cc1cccc(Nc2cc(Cl)nc(SCC(=O)O)n2)c1C
concentration in plasma [ng/mL]
Settings | 0.5 h | 2 h | 6 h | 10 h
Rat [1] | 1970 | – | – | 150
Rat [2] | – | 3450 | 742 | –

Settings | concentration in plasma [ng/mL]
Rat [3] | 9460

ClCCOCOCCCl [Bis 2-Chloroethoxy Methane]
Settings | concentration in heart [ng/g] | concentration in plasma [ng/mL]
Rat [4] | 179 | –
Rat [5] | – | 118

OCCC(F)(F)C(F)(F)C(F)(F)C(F)(F)C(F)(F)C(F)(F)C(F)(F)C(F)(F)F [Fluorotelomer alcohol 8+2]
Settings | concentration in brain [ng/g]
Rat [6] | 151
Rat [7] | 2520

CCCCOC(=O)c1ccccc1C(=O)O [Mono-n-butyl phthalate]
Settings | concentration in plasma [ng/mL]
Rat [8] | 3520

O=C(O)C(F)(F)C(F)(F)C(F)(F)C(F)(F)C(F)(F)C(F)(F)C(F)(F)C(F)(F)C(F)(F)F [Perfluorodecanoic acid]
Settings | concentration in liver [ng/g]
Rat [9] | 138000

CCC1(c2ccccc2)C(=O)NC(=O)NC1=O [Phenobarbital]
Settings | concentration in plasma [ng/mL]
Rat [10] | 5510
Rat [11] | 380
Rat [12] | 1140

O=C(O)CSCC(=O)O [Thiodiglycolic Acid]
Settings | concentration in liver [ng/g] | concentration in plasma [ng/mL]
Rat [13] | 112000 | –
Rat [14] | – | 324

O=C(O)C(Cl)(Cl)Cl [trichloroacetic acid]
human [15]
Settings | amount in urine
7.504 h, 97 ppm | 6.26
7.706 h, 97 ppm | 3.69
10.24 h, 54 ppm | 5.68
11.01 h, 54 ppm | 9.23
23.46 h, 97 ppm | 32.7
23.84 h, 97 ppm | 36.5
24.26 h, 54 ppm | 25.8
24.54 h, 54 ppm | 30.2
47.49 h, 97 ppm | 113
47.71 h, 97 ppm | 101
48.03 h, 54 ppm | 88.6
48.27 h, 54 ppm | 72
70.31 h, 97 ppm | 166
70.67 h, 97 ppm | 141
71.68 h, 54 ppm | 124
71.91 h, 54 ppm | 110
95.13 h, 97 ppm | 201
95.58 h, 54 ppm | 177
95.7 h, 97 ppm | 168
96.05 h, 54 ppm | 145
119.2 h, 97 ppm | 224
119.67 h, 97 ppm | 190
119.76 h, 54 ppm | 194
119.83 h, 54 ppm | 164
142.97 h, 97 ppm | 249
143.27 h, 97 ppm | 206
143.82 h, 54 ppm | 178
143.83 h, 54 ppm | 217
167.26 h, 97 ppm | 260
167.56 h, 97 ppm | 217
167.82 h, 54 ppm | 232
168.41 h, 54 ppm | 188
191.33 h, 54 ppm | 199
191.56 h, 97 ppm | 269
191.61 h, 54 ppm | 245
191.66 h, 97 ppm | 224

concentration in blood [mg/kg], human [16], duration: 2 hr - 20 min
Settings | 0 h | 0.5 h | 1 h | 1.5 h | 2 h | 21 h
1348 mg | 3 | 3.5 | 3.7 | 4.1 | 4.5 | 13.3
1681 mg | 2.8 | 3.6 | 3.9 | 4.5 | 5.2 | 13.6
3907 mg | 3 | 3.9 | 4.5 | 5.3 | 5.4 | 17.8

human [16]
Settings | concentration in blood
-1.833 h, 1348 mg, duration: 2 hr - 20 min, during exposure | 0.6 mg/kg
-1.833 h, 1681 mg, duration: 2 hr - 20 min, during exposure | 0.4 mg/kg
-1.833 h, 3907 mg, duration: 2 hr - 20 min, during exposure | 0.7 mg/kg
-1 h, 1348 mg, duration: 2 hr - 20 min, during exposure | 1.4 mg/kg
-1 h, 1681 mg, duration: 2 hr - 20 min, during exposure | 1.1 mg/kg
-1 h, 3907 mg, duration: 2 hr - 20 min, during exposure | 1.6 mg/kg
-0.5 h, 1348 mg, duration: 2 hr - 20 min, during exposure | 2.3 mg/kg
-0.5 h, 1681 mg, duration: 2 hr - 20 min, during exposure | 1.7 mg/kg
-0.5 h, 3907 mg, duration: 2 hr - 20 min, during exposure | 2.3 mg/kg
0.1859 h, 100 ppm, duration: 4 hr, person | 3830 ng/mL
0.2626 h, 100 ppm, duration: 4 hr, person | 3950 ng/mL
0.4953 h, 100 ppm, duration: 4 hr, person | 4150 ng/mL
0.7295 h, 100 ppm, duration: 4 hr, person | 3520 ng/mL
1.042 h, 100 ppm, duration: 4 hr, person | 4390 ng/mL
2.008 h, 100 ppm, duration: 4 hr, person | 4230 ng/mL
2.056 h, 100 ppm, duration: 4 hr, person | 4950 ng/mL
4.002 h, 100 ppm, duration: 4 hr, person | 5130 ng/mL
4.087 h, 100 ppm, duration: 4 hr, person | 5830 ng/mL
5.968 h, 100 ppm, duration: 4 hr, person | 6280 ng/mL
6.071 h, 100 ppm, duration: 4 hr, person | 5770 ng/mL
8.056 h, 100 ppm, duration: 4 hr, person | 6100 ng/mL
8.086 h, 100 ppm, duration: 4 hr, person | 6680 ng/mL
10.05 h, 100 ppm, duration: 4 hr, person | 6680 ng/mL
10.13 h, 100 ppm, duration: 4 hr, person | 7050 ng/mL
12.03 h, 100 ppm, duration: 4 hr, person | 7200 ng/mL
12.16 h, 100 ppm, duration: 4 hr, person | 7480 ng/mL
14.01 h, 100 ppm, duration: 4 hr, person | 7110 ng/mL
14.05 h, 100 ppm, duration: 4 hr, person | 7820 ng/mL
16 h, 100 ppm, duration: 4 hr, person | 7960 ng/mL
16.01 h, 100 ppm, duration: 4 hr, person | 7740 ng/mL
17.81 h, 100 ppm, duration: 4 hr, person | 8690 ng/mL
17.98 h, 100 ppm, duration: 4 hr, person | 7930 ng/mL
41.89 h, 100 ppm, duration: 4 hr, person | 8480 ng/mL
44.06 h, 100 ppm, duration: 4 hr, person | 9620 ng/mL
65.95 h, 100 ppm, duration: 4 hr, person | 6780 ng/mL
67.63 h, 100 ppm, duration: 4 hr, person | 7420 ng/mL
89.84 h, 100 ppm, duration: 4 hr, person | 6470 ng/mL
91.02 h, 100 ppm, duration: 4 hr, person | 5310 ng/mL
324 s, 100 ppm, duration: 4 hr, person | 3160 ng/mL

human [16], 100 ppm, duration: 4 hr, person, during exposure
Settings | concentration in blood [ng/mL]
-3.454 h | 294
-3.442 h | 210
-3.04 h | 620
-2.832 h | 741
-1.998 h | 1360
-1.982 h | 1680
-1.033 h | 2270
-0.8992 h | 2830
